Source: PubChem
Shown is part of a subset that was picked to be rich in hits.
UPR XBP1 act: activators of adaptive XBP1 UPR arm, primary screen, cell-based, CHO-XBP1 luciferase reporter, luminescence, uHTS | actives 0.33% (n = 330,000) | activation, % at 20 µM | IRE1-XBP1 UPR activation; percent of tunicamycin response, DMSO as zero;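 active = versus positive control, 20 µM dose yields 30% or more activation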;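 note: 100% = tunicamycin at 10 µg/mL and 0% = DMSO only wells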
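Assay system: CHO-XBP1 luciferase reporter cells; Schedule: 6 h treatment, 37 °C; Detection: glow luminescence from Steady-Glo reagent; Benchmarks: high control tunicamycin 10 µg/mL final, low control DMSO vehicle only.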
TLR9-MyD88 block: inhibitors of TLR9-MyD88 association in cells, primary screen, cell-based, CHO, BLA complementation, fluorescence; Toll-like receptor 9 (Homo sapiens) + Myeloid differentiation primary response protein …; CCF4 FRET ratio; inhibition, % at 4.98 µM; actives 0.21% (n = 340,000);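 active = inhibition above the mean over all tested compounds plus 3 SD, cut at about 21% in these data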;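 note: 0% = DMSO only wells and 100% = clavulanate BLA inhibitor control wells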
TLR4 MyD88 comp: inhibitors of TLR4-MyD88 association in cells, primary screen, cell-based, HeLa CL3-4, BLA complementation, FRET ratio | HeLa CL3-4 TLR4/MyD88 BLA complementation | Toll-like receptor 4 (Homo sapiens) + Myeloid differentiation primary response protein … | inhibition, % at 8.4 µM | AID 861, 2007 | actives 0.18% (n = 200,000); in the data active = inhibition above about 25%;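 note: 0% = vehicle and 100% = reference inhibitor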
CHOP inhibitor: inhibitors of CHOP promoter induction, primary screen, cell-based, unfolded protein response, luciferase reporter | CHO-K1 CHOP-promoter luciferase, tunicamycin-induced, 15-18 h | inhibition, % at 10 µM | actives 3.8% (n = 220,000);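 active = compounds that reduced the stress-induced luciferase reporter signal by more than about 70% of percent inhibition, limit read from the data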;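 note: 0% = tunicamycin plus vehicle and 100% = wells without tunicamycin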
NOD2 RIPK2 PPI: NOD2-RIPK2 binding disruptors in cells, primary screen, fluorescence, CHO cells, BLA complementation | Receptor-interacting serine/threonine-protein kinase 2 (Homo sapiens), O43353 | CCF4 ratio | inhibition, % at 4.98 µM | actives 0.38% (n = 360,000); in the data active = inhibition above about 21%;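 note: 0% = vehicle only and 100% = reference blocker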
UPR CHOP act: activators of apoptotic CHOP UPR arm, primary screen, cell-based, CHO-CHOP luciferase reporter, luminescence, uHTS; UPR activation; percent of tunicamycin response over DMSO baseline; activation, % at 10 µM; actives 0.34% (n = 330,000);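 active = at 10 µM dose, activation of 40% or more, normalized to positive control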;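 note: 100% = tunicamycin at 10 µg/mL and 0% = DMSO alone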
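Evaluation: % reporter activation, DMSO baseline versus tunicamycin full activation; System: CHO-CHOP luciferase reporter cell line; Input: 500 cells/well; Incubation: 6 h compound treatment, 37 °C; Measured by: Steady-Glo luciferase luminescence; Dosing: one dose, 10 µM in 0.5% DMSO; Buffer or medium: F12 medium, 10% FBS; Benchmarks: positive tunicamycin 10 µg/mL, negative DMSO alone.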
* marks the source's active call; other numbers are inactive results; x = no result given.

SMILES	UPR XBP1 act	TLR9-MyD88 block	TLR4 MyD88 comp	CHOP inhibitor	NOD2 RIPK2 PPI	UPR CHOP act
CN=c1scc(C)n1/N=C/c1ccc(O)cc1	1	2	0	-14	3	3
O=Cc1cn(-c2ccccc2)nc1-c1cc2ccccc2oc1=O	1	-2	-3	88*	-10	-1
O=C(C[C@H]1CC[C@@H]2[C@H](COC[C@H](O)CN2C(=O)c2cnccn2)O1)NCc1ccc(Cl)cc1	x	x	x	x	-5	x
Cc1ccc(OCCN2CCN(c3ncnc4sc(C)c(C)c34)CC2)cc1	-3	11	-9	72*	-1	3
CCCNC(=O)C1(C)CCCN(C(=O)C2(c3ccc(Cl)cc3)CCCC2)C1 (stereo not given)	x	x	x	x	8	x
O=C(N/N=C1/CC(c2ccccc2)Oc2ccccc21)C1CC1 (stereo not given)	4	2	-8	93*	-10	1
CCOc1ccccc1CNC(=O)c1ccc(Sc2ccc(Cl)cc2)c(NC(C)=O)c1	-4	-8	-5	41	-6	-2
CCOc1ccccc1NC(=O)Cn1nnc(-c2ccc(OCC)c(OCC)c2)n1	-3	-6	-7	87*	-6	-3
O=c1[nH]c(SCc2cccc(Cl)c2)nc2ccccc12	-6	-16	-1	38	-2	-1
CC(=O)c1ccc(NC(=S)NC(C)c2ccc(Cl)cc2Cl)cc1 (stereo not given)	-2	-6	-5	73*	-1	2
COc1ccc(CCNc2cc(N3CCN(C(=O)c4ccccc4F)CC3)ccc2[N+](=O)[O-])cc1OC	7	-4	-5	-14	-6	-4
CCOC(=O)N1CCN(S(=O)(=O)c2ccc(C(=O)Nc3nnc(C4CC4)o3)cc2)CC1	-1	-12	-5	13	-8	0
COc1ccc(-c2noc(Cc3ccccc3OC)n2)cc1	2	-1	-3	92*	5	-1
COC(=O)c1c(C)oc2ccc(OC(=O)c3cccs3)cc12	-1	-6	6	86*	4	-3
CN(C(=O)c1ccc(NC(=O)Cc2ccc(NC(=O)C3CCCN(C(=O)c4ccccc4)C3)cc2)cc1)C1CCCC1 (stereo not given)	x	4	x	x	-13	x
COC(=O)[C@]12CCCCC=C1N(Cc1ccc3c(c1)OCO3)C(=O)[C@H](CC(=O)NCCC(C)C)C2	x	x	x	x	0	x
COCCn1c(C2CCCCC2)nc2sc3ccccc3c(=O)c2c1=O	-1	-5	-3	92*	-6	-1
COc1ccc(Cn2c(C(C)C)nc3sc4ccccc4c(=O)c3c2=O)cc1	0	-12	x	79*	-19	2
Cc1ccc2nc(-c3ccc(N)cc3)sc2c1	-5	x	x	78*	-8	-6
COc1cc(NC(=O)C2(C)CCN2C(C)C)cc(OC)c1OC (stereo not given)	x	x	x	x	1	x
Cc1cc(NS(=O)(=O)c2ccc(NC(=O)Nc3ccccc3)cc2)no1	2	0	-9	47	-1	-2
COc1ccc(-c2cc(C3CCN(c4ccc(C(C)=O)cc4[N+](=O)[O-])CC3)[nH]n2)cc1	3	-2	-6	86*	4	5
CC(C)=CCC/C(C)=C/C=N/NC(=O)c1cccc([N+](=O)[O-])c1	-4	-3	3	89*	1	-1
CCC(Sc1nc2cc(OC)c(OC)cc2c(=O)n1CCc1ccc(S(N)(=O)=O)cc1)C(=O)NCCOC (stereo not given)	8	-14	-4	-17	-7	-2
COc1ccccc1CNC(=O)C(=O)NCC1CCCN1S(=O)(=O)c1cc(C)ccc1C (stereo not given)	x	10	x	x	-18	x
SMILES	UPR XBP1 act	TLR9-MyD88 block	TLR4 MyD88 comp	CHOP inhibitor	NOD2 RIPK2 PPI	UPR CHOP act
CCSc1nnc([C@H](Cc2ccccc2)NC(=O)OC(C)(C)C)o1	-3	4	-5	10	7	2
CC(=O)NNC(=S)NC(=O)C(c1ccccc1)c1ccccc1	0	9	8	39	4	0
O=C(Nc1ccn(CCCNC2CCN(Cc3ccccc3)CC2)c(=O)n1)OCc1ccccc1	x	-1	x	x	-10	x
CCCOc1cccc(-c2cc(C(=O)N/N=C/c3ccccn3)c3ccccc3n2)c1	-2	4	x	x	-4	296*
CCC1(CC)SC(N)=NC1=O	x	10	x	x	5	x
CC1CC2(CCCCC2)Nc2ccc3ccccc3c21 (stereo not given)	4	-3	-8	-23	-5	-2
COc1ccc(-c2nn3c(-c4ccc(F)cc4)nnc3s2)cc1	6	-8	13	83*	9	0
O=C(OCc1nnc(-c2ccccc2)o1)c1ccc2c(c1)OCCO2	0	5	-16	76*	-6	1
Nn1cnc2c(c1=O)C1(CCCCC1)Cc1ccccc1-2	-4	-2	3	34	3	6
CC(=O)c1ccc(N2CCN(C(C)C(=O)Nc3ccc4c(c3)OCCO4)CC2)cc1 (stereo not given)	2	0	x	x	8	1
Cc1ccc(/C=C2\SC(=S)N(CC(=O)Nc3cccnc3)C2=O)cc1	-1	13	-10	86*	-3	0
Cc1nc(Nc2ccccc2)[nH]c(=O)c1CCC(C)C	1	-2	-6	89*	-2	0
Cc1ccc(C(C)C)c(OCCNC(=S)Nc2cccc3ccccc23)c1	4	-1	-5	76*	-2	0
O=c1c2ccc(Cl)cc2[nH]c(=S)n1CCC1=CCCCC1	1	1	1	84*	-3	3
O=C1NC[C@@H](CCCCN2C[C@H](Cc3ccc(O)cc3)N(CCc3ccccc3)C(=O)C2=O)N(CCc2ccccc2)C1=O	x	x	x	x	-6	x
COc1cc(NC(=O)c2cccc3c(-c4cnn(C)c4)coc23)cc(OC)c1OC	x	x	x	x	4	x
CCCNC(=O)COc1coc(CN2CCN(C(=O)c3ccco3)CC2)cc1=O	2	1	x	x	-7	2
COc1cccc2c(Cl)c(CC=C(Cl)Cl)c(C)nc12	6	-3	-4	87*	4	3
O=C(CN1C(=O)/C(=C\c2cccc(Cl)c2)Oc2ccccc21)N1CCN(c2ccccn2)CC1	29	x	4	100*	x	5
Cc1ccccc1CNC(=O)C1CCCN(c2nnc(C)c3c(C)n(-c4ccccc4)nc23)C1 (stereo not given)	-2	3	x	x	5	0
COc1cc(/C=C(/C#N)c2nc3ccccc3[nH]2)ccc1Oc1ncccc1[N+](=O)[O-]	21	-2	5	92*	2	11
Cc1ccc(S(=O)(=O)N2CCC(=O)N(CCOCc3cccc(C(F)(F)F)c3)CC2)cc1	2	-1	-3	79*	11	0
